Screens deposited in PubChem by several laboratories.
A selection: hits, their analogues and other compounds. The true share with any hit is near 4.9%.
STAT3 blocker – inhibitors of IL-6 induced STAT3 signaling | U3A cells, IL-6 STAT3-luciferase reporter, luminescence; host cell line lacks STAT1 | inhibition, % at 5.5 µM | 190,000 tested, 0.89% active;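 active = inhibition above the mean inhibition across all screened compounds plus 3 SD, cut at about 44% in these data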
STAT1 activator – STAT1 signaling activation; NIH 3T3 STAT1-luciferase reporter, IFN-gamma, luminescence; 100% = IFN-gamma alone, no compound; activation (% of control), % at 5.5 µM; 200,000 tested, 2.6% active;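 active = activation above the screen-wide mean activation plus 3 SD, cut at about 130% in these data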
STAT1 inh – STAT1 signaling inhibition | NIH 3T3 STAT1-luciferase reporter, IFN-gamma, luminescence | inhibition, % at 5.5 µM | 200,000 tested, 0.35% active;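 active = inhibition above a set limit, the mean inhibition across all tested compounds plus 3 SD, cut at about 34% in these data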
NF-kB neuron act – compounds increasing NF-kB expression in human neuronal cells; NF-kB reporter expression; hits give high values; fold change at 12.5 µM; 190,000 tested, 1.6% active; in the data active = fold change above about 3.3
APP 5'UTR act – activates APP 5'UTR luciferase reporter; SH-SY5Y APP 5'UTR luciferase reporter, luminescence; zero percent = DMSO vehicle wells; activation, % at 2 µM; 190,000 tested, 1% active; AID 1276;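 active = activation above a set limit, based on mean plus 3 SD of controls, cut at about 140% in these data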
STAT3 activator – STAT3 signaling activation; U3A cells, IL-6 STAT3-luciferase reporter, luminescence; 100% = signal with IL-6 EC80 alone; activation (% of control), % at 5.6 µM; 190,000 tested, 0.91% active; AID 871;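 active = activation above the screen-wide mean of compound activation plus 3 SD, cut at about 130% in these data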
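Test system: Human STAT1-deficient U3A cells with stable STAT3-luciferase reporter | Also added: Interleukin-6, 33 ng/mL | Timing: Compound pre-incubation 1 h before IL-6, then 6 h stimulation at 37 °C | Technique: Luciferase reporter luminescence | Read-out: Percent of IL-6-only median luminescence | Benchmarks: IL-6-only wells as 100% reference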
Large screens that a line does not name were inactive.

Cc1cccnc1NC(=O)Cn1nc(-c2ccccc2)oc1=S	NF-kB neuron act 4.2, APP 5'UTR act 169.9
Cc1nc(NC2=NCN(CCN3CCOCC3)CN2)nc2c(C)cccc12	STAT3 activator 176 (no result: NF-kB neuron act)
CN=C1S/C(=C\c2ccc(N3CCOCC3)cc2C)C(=O)N1C	none
Cc1ccc2oc(-c3ccco3)cc(=O)c2c1	STAT1 activator 138
CC1=C(C(=O)Nc2ccccc2)C(c2cccs2)NC(=O)N1 (stereo not drawn)	none
COC(=O)c1ccccc1NC(=O)CSc1nnc(-c2cccnc2)n1N	none
CCOc1ccc(NC(=O)c2ccco2)cc1	NF-kB neuron act 3.88
Cc1ccc(C(=O)N(Cc2cccnc2)Cc2cc3cc(C)ccc3n3nnnc23)cc1	none
CCOC(=O)c1sc(-c2ccc(F)cc2)cc1N	none
CC(C)N1C(=S)N(Cc2ccco2)C(=O)C1CC(=O)Nc1ccccc1 (stereo not drawn)	none
Cc1nn(-c2cccc([N+](=O)[O-])c2)c(N)c1-c1ccccc1	STAT1 activator 142
COc1ccc2[nH]c3c(NCCN(C(C)C)C(C)C)ncnc3c2c1	none
Cc1nc2ccc(NC(=O)Cc3cccs3)cc2s1	STAT1 activator 135.5
CC(C)(O)C#Cc1ccc(CN2CCN(Cc3ccsc3)C(CCO)C2)cc1 (stereo not drawn)	NF-kB neuron act 3.8
CC(CCc1ccccc1)NC(=O)C(=O)Nc1ccccc1 (stereo not drawn)	STAT1 activator 140
O=C(Cn1cc(C(F)(F)F)cc(Cl)c1=O)Nc1cc(Cl)cc(Cl)c1	none
COc1cc(NC(=S)NC(=O)c2ccco2)ccc1NC(=O)C(C)C	none
O=C(N/N=C/c1cccs1)c1ccc2c(c1)OCO2	STAT1 activator 129
Cc1onc(-c2ccccc2)c1C(=O)OCC(=O)Nc1cc(S(=O)(=O)N2CCOCC2)ccc1Cl	none
Cc1ccc(-c2nnn(CC(=O)N(c3ccccc3)C(C(=O)NCC3CCCO3)c3cccs3)n2)o1 (stereo not drawn)	none
COC(=O)CSc1nc(C)c(C)c(C)c1C(N)=O	none
Cc1cc(C(=O)CSc2ccc(F)cc2)cc(C)c1OC(=S)N(C)C	APP 5'UTR act 160.0
CC(C)(C)c1ccc(C(=O)Nc2ccc(NC(=O)c3ccco3)cc2)cc1	none
CC1=CC(C)=Nc2ccccc2N1	STAT1 activator 128.7
CCOC(=O)C1=C(N)Oc2cc(O)ccc2C1c1cccc([N+](=O)[O-])c1 (stereo not drawn)	none
S=C(Cc1cccnc1)N1CCOCC1	none
O=C1c2cccc(Cl)c2C(=O)c2c1cccc2N1CCCC1	STAT3 activator 137 (no result: NF-kB neuron act)
CC(=O)Nc1ccc(S(=O)(=O)N[C@@H](C)C(=O)OCc2ccc(Cl)cc2)cc1	none
c1ccc2c(c1)[nH]c1c(N3CCSCC3)ncnc12	STAT1 inh 38
Cc1cc(N2CCOCC2)nc(NCc2ccccc2)n1	none
Cc1ccc(C2CCN(C(=O)Nc3ccccc3)C2)cc1 (stereo not drawn)	none
COc1ccccc1NC(=O)N1C2CCCC1CC(NC(=O)c1ccccc1)C2 (stereo not drawn)	none
Nc1nc(CSc2nc3ccccc3[nH]2)cs1	none
COc1cc(OC)cc(-c2nc(-c3ccc(Br)cc3)no2)c1	none
Cc1ccc(S(=O)(=O)N2CCCOC2CNC(=O)C(=O)NC2CCCCC2)cc1 (stereo not drawn)	none
Nc1ccc(-c2nc3ncccc3o2)c(Cl)c1	STAT1 activator 145.0
CCCNC(=O)c1cc(-c2ccco2)on1	NF-kB neuron act 4.94
COc1ccc(C(=O)OCC(=O)c2ccc(C3CCCCC3)cc2)cc1	none
O=C(CSc1nnc(SCc2ccccc2)s1)N/N=C/c1c[nH]c2ccccc12	none
O=[N+]([O-])c1ccccc1-c1cc(-c2ccccc2O)n[nH]1	none
CSc1ccc(CN2CCN(CC=C(C)C)C(CCO)C2)cc1 (stereo not drawn)	none
CN1CCN(/C=N/c2sc3c(c2C#N)CCCCC3)CC1	STAT1 activator 146
CC1(C)CC(=O)C(N=Nc2ccc(-c3ccccc3)cc2)=C(O)C1	APP 5'UTR act 137
Cc1nn(Cc2ccccc2)c(Cl)c1/C=C/C(=O)OC(C(=O)NC(N)=O)C(C)C (stereo not drawn)	none
COc1cc(C)c(Br)cc1S(=O)(=O)NCc1ccccc1	none
Cc1oc(-c2cccs2)nc1CN1CCN(Cc2ccc(F)c(F)c2)C(CCO)C1 (stereo not drawn)	none (no result: NF-kB neuron act)
CCc1ccc2nc(N3C(=O)C(O)=C(C(=O)c4ccco4)C3c3cccs3)sc2c1 (stereo not drawn)	APP 5'UTR act 158
S=C1NCCNC(=S)NCCOCCOCCN1	none
CN(Cc1cccs1)C(=O)CCCc1c[nH]c2ccccc12	STAT1 activator 130
CSc1nc(O)c(C2OC(=O)c3ccccc32)c(=O)[nH]1 (stereo not drawn)	none
CCNC(=S)NNC(=O)c1cc(-c2ccc(OCC)cc2)nc2ccccc12	STAT3 blocker 98.9, STAT1 inh 86.2, NF-kB neuron act 5.5
COC(=O)c1c(N2C(=O)CC(Sc3ccccc3C(=O)O)C2=O)sc2c1CCCC2 (stereo not drawn)	none
CC(=O)Nc1ccc(Nc2cc(-c3ccccc3)nc3ncnn23)cc1	none
COc1ccc(Nc2n[nH]c(C)c2[N+](=O)[O-])cc1	NF-kB neuron act 4.78
CCCn1c(SCC(=O)NCc2ccc(F)cc2)n[nH]c1=O	none
O=C(Nc1ccc(Cl)c(Cl)c1)N1CC=CCC1	NF-kB neuron act 3.47
Cc1ccc(C)c(NC(=S)c2ccccn2)c1	NF-kB neuron act 14.7
O=[N+]([O-])c1ccc(O)c(C=Nc2ccc3nc(-c4ccccc4)[nH]c3c2)c1	STAT1 activator 140
COc1cc(C(=O)Nc2ccc3c(c2)Cc2cc(NC(=O)c4cc(OC)c(OC)c(OC)c4)ccc2-3)cc(OC)c1OC	none
COc1cc(/C=N/NC(=O)c2ccoc2C)ccc1O	STAT1 activator 138.4
c1cncc(CSc2ccc(-c3cccnc3)nn2)c1	none
C=CCSc1ncc(-c2ccccc2)cn1	STAT1 activator 136
C[n+]1ccc(CC2C(=[N+]([O-])[O-])C=Nc3ncnn32)cc1 (stereo not drawn)	none
O=C(Nc1cccc([N+](=O)[O-])c1)c1ccc2c(c1)OCCO2	STAT1 activator 139
CCc1nc(NCc2ccccn2)c2oc3ccccc3c2n1	none (no result: STAT3 blocker, STAT1 activator, STAT1 inh, APP 5'UTR act, STAT3 activator)
Cc1ccc(C(=O)Cn2cnc3ccccc3c2=O)cc1C	STAT1 activator 138, NF-kB neuron act 3.3
O=C(N/N=C/C=C/c1ccccc1)c1ccncc1	none
CCC(=O)N1CCN(c2ccc(NC(=O)c3ccccc3)cc2)CC1	none
O=C(/C=C/c1cccs1)Nc1ccc(Br)cn1	STAT1 activator 178, NF-kB neuron act 5.6, STAT3 activator 133
Nc1nc(Nc2ccccc2Br)nc(C(F)(F)F)n1	none
Cc1ccccc1CN(C)C(C)C(=O)Nc1ccccc1F (stereo not drawn)	none
C(=C\c1ccccc1)/C=N/N1CCN(c2ccccn2)CC1	STAT1 activator 132.0
CCn1nnnc1SCC(=O)Nc1ccc2c(c1)OCCO2	STAT1 activator 139
